The target of series [1] is Mitogen-activated protein kinase 14 (Homo sapiens, UniProt Q16539). In words: Inhibition of human recombinant P38alpha-mediated ATF2 phosphorylation after 1 hr.
Series [2] in a line: Antiinflammatory activity in human whole blood cells assessed as inhibition of LPS-induced TNFalpha production after 4 hrs by time-resolved fluorescence assay. It counts as functional, cell-based. Put shortly: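 Freshly drawn heparinized human whole blood was given compound diluted in human serum AB and preincubated 1 h at 37 °C. It was then stimulated with LPS (200 ng/mL, E. coli O111:B4) for 4 h at 37 °C. Supernatant TNF-α was read by homogeneous time-resolved fluorescence.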

In series [3] the test system is Mus musculus. As to the kind of experiment: Antiinflammatory activity in BALB/c mouse model of endotoxic shock assessed as inhibition of LPS-induced TNFalpha production at 50 mg/kg, po administered 30 mins before LPS challenge measured after 60 mins by ELISA. The class given is functional. Put shortly: (§1)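 Male BALB/c mice, 8 weeks old, were dosed orally at 10 mL/kg. Controls received vehicle (27% hydroxypropyl-β-cyclodextrin, 10 mL/kg). LPS (1 mg/kg) was injected i.p. 30 min after dosing. Blood was taken 60 min after LPS, and serum was separated for TNF-α measurement.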
(ELISA stands for enzyme-linked immunosorbent assay.)

Series [4] deals with Mus musculus. As to the kind of experiment: Hepatotoxicity in Crlj:CD1(ICR) mouse assessed as change in plasma ALT level at 1000 mg/kg, po administered for 5 consecutive days measured 24 hrs post final dosing (reference value: 24 +/- 4 U/L). Details: dose 1000 mg/kg, route oral. The class given is toxicity, organism-based. The note with it: in vivo.
For series [5], the system named is Mus musculus. As to the kind of experiment: Hepatotoxicity in Crlj:CD1(ICR) mouse assessed as change in plasma AST level at 1000 mg/kg, po administered for 5 consecutive days measured 24 hrs post final dosing (reference value: 45 +/- 11 U/L). It counts as toxicity, organism-based. Also on record: dose 1000 mg/kg, route oral. Particulars: in vivo.
Series [6] relates to Mus musculus. As to the kind of experiment: Hepatotoxicity in Crlj:CD1(ICR) mouse assessed as change in plasma AST level at 2000 mg/kg, po administered for 5 consecutive days measured 24 hrs post final dosing (reference value: 45 +/- 11 U/L). The class given is toxicity, organism-based. Also on record: dose 2000 mg/kg, route oral. The note with it: in vivo.
In series [7] the test system is Mus musculus. In words: Antiinflammatory activity in po dosed BALB/c mouse model of endotoxic shock assessed as inhibition of LPS-induced TNFalpha production administered 30 mins before LPS challenge measured after 60 mins by ELISA.
Series [8] deals with Mus musculus. As to the kind of experiment: Hepatotoxicity in Crlj:CD1(ICR) mouse assessed as change in plasma ALT level at 2000 mg/kg, po administered for 5 consecutive days measured 24 hrs post final dosing (reference value: 24 +/- 4 U/L). Particulars: in vivo. The class given is toxicity, organism-based. Details: dose 2000 mg/kg, route oral.
In series [9] the test system is Mus musculus. As to the kind of experiment: Hepatotoxicity in Crlj:CD1(ICR) mouse assessed as change in plasma ALT level at 500 mg/kg, po administered for 5 consecutive days measured 24 hrs post final dosing (reference value: 24 +/- 4 U/L). The class given is toxicity, organism-based. Also on record: dose 500 mg/kg, route oral. Particulars: in vivo.
Series [10] deals with Mus musculus. As to the kind of experiment: Hepatotoxicity in Crlj:CD1(ICR) mouse assessed as change in plasma AST level at 500 mg/kg, po administered for 5 consecutive days measured 24 hrs post final dosing (reference value: 45 +/- 11 U/L). The class given is toxicity, organism-based. Details: dose 500 mg/kg, route oral. Particulars: in vivo.
The test system of series [11] is Mus musculus. In words: Antiinflammatory activity in BALB/c mouse model of endotoxic shock assessed as inhibition of LPS-induced TNFalpha production at 100 mg/kg, po administered 30 mins before LPS challenge measured after 60 mins by ELISA. The class given is functional. Put shortly: as §1
Series [12] has as its system Mus musculus. In words: Hepatotoxicity in Crlj:CD1(ICR) mouse assessed as change in plasma total bilirubin level at 500 to 1000 mg/kg, po administered for 5 consecutive days measured 24 hrs post final dosing. It counts as toxicity, organism-based. Details: dose 500-1000 mg/kg, route oral. The note with it: in vivo.
In series [13] the test system is Mus musculus. As to the kind of experiment: Hepatotoxicity in Crlj:CD1(ICR) mouse assessed as change in plasma AST level at 500 to 1000 mg/kg, po administered for 5 consecutive days measured 24 hrs post final dosing. Particulars: in vivo. It counts as toxicity, organism-based. Details: dose 500-1000 mg/kg, route oral.
For series [14], the system named is Mus musculus. In words: Hepatotoxicity in Crlj:CD1(ICR) mouse assessed as change in plasma direct bilirubin level at 500 to 1000 mg/kg, po administered for 5 consecutive days measured 24 hrs post final dosing. Also on record: dose 500-1000 mg/kg, route oral. Particulars: in vivo. The class given is toxicity, organism-based.

pIC50: −log10 of the molar value.

Sequence of Mitogen-activated protein kinase 14 (Q16539 whole entry): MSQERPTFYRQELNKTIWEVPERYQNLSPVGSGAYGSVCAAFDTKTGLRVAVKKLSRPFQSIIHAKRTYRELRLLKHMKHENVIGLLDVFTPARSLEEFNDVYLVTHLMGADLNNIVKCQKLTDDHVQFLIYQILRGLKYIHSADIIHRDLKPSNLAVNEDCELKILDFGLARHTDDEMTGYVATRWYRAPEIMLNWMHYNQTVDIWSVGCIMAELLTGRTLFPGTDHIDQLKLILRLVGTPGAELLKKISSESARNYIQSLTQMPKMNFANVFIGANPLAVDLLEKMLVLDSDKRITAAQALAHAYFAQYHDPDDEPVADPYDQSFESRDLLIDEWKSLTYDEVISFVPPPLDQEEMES

In general, pIC50 refers to −log10 of the IC50, conventionally taken in molar units. On to `Cc1ccc(-n2nc(C(C)(C)C)cc2NC(=O)NCc2cc(C)ccc2Oc2ccnc(N3CCOCC3)n2)cc1`, for which the figures for the negative logarithm of the IC50 (pIC50) in [1] and in series [2] were 7.89 and 6.01, respectively.
Broadly, the inhibition in vivo is the share of the control response that was lost under treatment. As to `Cc1ccc(-n2nc(C(C)(C)C)cc2NC(=O)NCc2ccccc2Oc2ccnc(N3CCOCC3)n2)cc1`, the results for the pIC50 in [1] and in [2] were 7.92 and 6.14, respectively. Besides, the inhibition in vivo at 50 mg/kg with Mus musculus [3] was determined as 65%.
What is called ED50 is the dose that gives a 50% effect, or the effect in half of the subjects. For the molecule `Cc1ccc(-n2nc(C(C)(C)C)cc2NC(=O)NCc2cc(F)ccc2Oc2ccnc(N3CCOCC3)n2)cc1`, the results for the pIC50 in series [1] and in [2] were 8.40 and 6.64, respectively. In addition, the Activity in the series with Mus musculus [4] was found to be 32 U/L; in the series with Mus musculus [5] it was 47 U/L; in the series with Mus musculus [6], 46 U/L; in the series on Mus musculus [8], 28 U/L; with Mus musculus [9], 26 U/L; in the series on Mus musculus [10], 42 U/L. In addition, the inhibition in vivo at 50 mg/kg with Mus musculus [3] worked out at 84%. Moreover, the ED50 with Mus musculus [7] is 16 mg/kg.
For the molecule `Cc1ccc(-n2nc(C(C)(C)C)cc2NC(=O)NCc2cc(C(F)(F)F)ccc2Oc2ccnc(N3CCOCC3)n2)cc1`, the pIC50 is 7.46 in series [1] and under 5.00 in series [2].
`Cc1ccc(-n2nc(C(C)(C)C)cc2NC(=O)NCc2cc(Cl)ccc2Oc2ccnc(N3CCOCC3)n2)cc1`: the pIC50 in series [1] was 8.30; in series [2] it was 6.72. In the series on Mus musculus [11], the inhibition in vivo at 100 mg/kg was 81%.
Turning to `Cc1ccc(-n2nc(C(C)(C)C)cc2NC(=O)NCc2cc(F)cc(F)c2Oc2ccnc(N3CCOCC3)n2)cc1`, the pIC50 in series [1] was 8.52; in series [2] it was 7.32.
Take `Cc1ccc(-n2nc(C(C)(C)C)cc2NC(=O)NCc2ccccc2Oc2ccnc(Cl)n2)cc1`: the pIC50 in series [1] is 7.70.
Same read-out and setting: to `Cc1ccc(-n2nc(C(C)(C)C)cc2NC(=O)NCc2ccccc2Oc2ccnc(N3CCCCC3)n2)cc1` belongs 7.89.
On the same count and under the same terms, as for `Cc1ccc(-n2nc(C(C)(C)C)cc2NC(=O)NCc2cc(F)cc(C)c2Oc2ccnc(N3CCOCC3)n2)cc1`, the figure is 7.85.
Consider `Cc1ccc(-n2nc(C(C)(C)C)cc2NC(=O)Nc2ccc(OCCN3CCOCC3)c3ccccc23)cc1` [DORAMAPIMOD], for which the Activity result in the series with Mus musculus [12], in the series on Mus musculus [13] and with Mus musculus [14] was “Toxic” each time. The pIC50 in series [2] was 6.22. The inhibition in vivo at 50 mg/kg with Mus musculus [3] was found to be 82%.
For `Cc1ccc(-n2nc(C(C)(C)C)cc2NC(=O)NCc2cc(F)cc(Cl)c2Oc2ccnc(N3CCOCC3)n2)cc1`, the figures for the pIC50 in series [1] and in [2] were 7.96 and 6.96, respectively.
As to `Cc1ccc(-n2nc(C(C)(C)C)cc2NC(=O)NCc2ccccc2O)cc1`, in series [1], the pIC50 was 5.82.
